# Measured values as given in ChEMBL document CHEMBL4190408 (J Med Chem, 2018).
# The source made the active and inactive calls. The calls are words filed in the database; no cut-off is given here.
# Columns and labels:
# Escherichia coli = assay: Genotoxicity in Escherichia coli uvrA up to 2000 uM after 2 days in presence or absence of liver S9 fraction by Ames test; assay type: toxicity, organism-based; conditions: s9, 48 h
# Outline: (§1)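 Ames MPF format with Salmonella typhimurium TA98, TA100, TA1535, TA1537 and E. coli uvrA. Run with and without metabolic activation (S9), 2-day incubation, up to 2000 µM.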
# Mus musculus [1] = assay: (§2) Inhibition of allograft rejection in Balb/c mouse heterotopic cardiac transplantation model using C57BL/6 as cardiac donor assessed as long-term graft survival rate by measuring cardiac allograft function by daily palpitation at 5 mg/kg, po qd for 28 days; assay type: functional, organism-based; conditions: in the assay text read “for 14 days” for “for 28 days”
# Outline: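 Heterotopic cardiac allografts from C57BL/6 donors into Balb/C recipients. Recipients received 5 mpk as a homogeneous suspension in 0.1% Tween 80, 0.1% silicone antifoam, 1% methylcellulose (400 cps), or vehicle alone, by oral gavage once daily. Survival was compared with vehicle; rejection was indicated when the graft stopped beating.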
# [2] = Thermodynamic solubility of the compound in pH 7.4 solution after 90 mins by UVLC-MS analysis; assay type: physicochemical; conditions: pH 7.4 solution, pH 7.4; read-out: Therm_solubility
# Salmonella typhimurium [3] = assay: Genotoxicity in Salmonella typhimurium TA1537 up to 2000 uM after 2 days in presence or absence of liver S9 fraction by Ames test; assay type: toxicity, organism-based; conditions: salmonella enterica subsp. enterica serovar typhimurium, s9, 48 h; outline: as §1
# Mus musculus [4] = assay: Unbound AUC (infinity) in Balb/c mouse at 10 mg/kg, po after 1 hr; assay type: ADME, organism-based; conditions: in vivo
# physchem [5] = conditions: phosphate buffer, pH 7.4
# in vitro [6] = conditions: mouse, liver microsomes
# [7] = Fraction unbound in mouse blood; assay type: ADME, tissue-based
# [8] = (§3) Half life in Balb/c mouse at 1 mg/kg, iv; assay type: ADME, organism-based; conditions: Balb/c, in vivo
# Outline: (§4)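 Intravenous PK in male Balb/C mice, n=3, at 1 mpk. Vehicle was 30% DMA or 15% NMP, depending on the compound.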
# Salmonella typhimurium [9] = assay: Genotoxicity in Salmonella typhimurium TA100 up to 2000 uM after 2 days in presence or absence of liver S9 fraction by Ames test; assay type: toxicity, organism-based; conditions: salmonella enterica subsp. enterica serovar typhimurium, s9, 48 h; outline: as §1
# [10] = (§5) Clearance in Balb/c mouse at 1 mg/kg, iv; assay type: ADME, organism-based; conditions: Balb/c, in vivo; outline: as §4
# [11] = (§6) Oral bioavailability in Balb/c mouse at 10 mg/kg after 1 hr; assay type: ADME, organism-based; conditions: Balb/c, in vivo
# Outline: (§7)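 Male Balb/C mice, n=3. Oral dose of 10 mpk as a homogeneous suspension of crystalline solid in 0.1% Tween 80, 0.1% silicone antifoam, 1% methylcellulose (400 cps) in water. I.v. dose of 1 mpk in 30% DMA or 15% NMP, depending on the compound. Bioavailability was extrapolated from the i.v./p.o. experiments.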
# [12] = (§8) Volume of distribution at steady state in Balb/c mouse at 1 mg/kg, iv; assay type: ADME, organism-based; conditions: Balb/c, in vivo, read-out: Vdss; outline: as §4
# Salmonella typhimurium [13] = assay: Genotoxicity in Salmonella typhimurium TA98 up to 2000 uM after 2 days in presence or absence of liver S9 fraction by Ames test; assay type: toxicity, organism-based; conditions: salmonella enterica subsp. enterica serovar typhimurium, s9, 48 h; outline: as §1
# in vitro [14] = conditions: human, liver microsomes
# physchem [15] = conditions: pH 7.4 solution
# [16] = Apparent clearance in Balb/c mouse at 10 mg/kg, po after 1 hr; assay type: ADME, organism-based; conditions: in vivo
# Salmonella typhimurium [17] = assay: Genotoxicity in Salmonella typhimurium TA1535 up to 2000 uM after 2 days in presence or absence of liver S9 fraction by Ames test; assay type: toxicity, organism-based; conditions: salmonella enterica subsp. enterica serovar typhimurium, s9, 48 h; outline: as §1
# Mus musculus [18] = assay: Unbound AUC in Balb/c mouse at 1 mg/kg, iv; assay type: ADME, organism-based; conditions: in vivo; outline: as §4
# Mus musculus [19] = assay: Unbound Cmax in Balb/c mouse at 10 mg/kg, po after 1 hr; assay type: ADME, organism-based; conditions: in vivo
# [20] = target: Phosphatidylinositol 4-kinase beta (Homo sapiens, UniProt Q9UBF8); assay: Inhibition of recombinant human full length GST-tagged PI4K3beta expressed in baculovirus expression system using PI lipid kinase substrate after 60 mins by ADP-Glo assay
# Phosphatidylinositol 4-kinase beta, sequence (Q9UBF8 whole entry): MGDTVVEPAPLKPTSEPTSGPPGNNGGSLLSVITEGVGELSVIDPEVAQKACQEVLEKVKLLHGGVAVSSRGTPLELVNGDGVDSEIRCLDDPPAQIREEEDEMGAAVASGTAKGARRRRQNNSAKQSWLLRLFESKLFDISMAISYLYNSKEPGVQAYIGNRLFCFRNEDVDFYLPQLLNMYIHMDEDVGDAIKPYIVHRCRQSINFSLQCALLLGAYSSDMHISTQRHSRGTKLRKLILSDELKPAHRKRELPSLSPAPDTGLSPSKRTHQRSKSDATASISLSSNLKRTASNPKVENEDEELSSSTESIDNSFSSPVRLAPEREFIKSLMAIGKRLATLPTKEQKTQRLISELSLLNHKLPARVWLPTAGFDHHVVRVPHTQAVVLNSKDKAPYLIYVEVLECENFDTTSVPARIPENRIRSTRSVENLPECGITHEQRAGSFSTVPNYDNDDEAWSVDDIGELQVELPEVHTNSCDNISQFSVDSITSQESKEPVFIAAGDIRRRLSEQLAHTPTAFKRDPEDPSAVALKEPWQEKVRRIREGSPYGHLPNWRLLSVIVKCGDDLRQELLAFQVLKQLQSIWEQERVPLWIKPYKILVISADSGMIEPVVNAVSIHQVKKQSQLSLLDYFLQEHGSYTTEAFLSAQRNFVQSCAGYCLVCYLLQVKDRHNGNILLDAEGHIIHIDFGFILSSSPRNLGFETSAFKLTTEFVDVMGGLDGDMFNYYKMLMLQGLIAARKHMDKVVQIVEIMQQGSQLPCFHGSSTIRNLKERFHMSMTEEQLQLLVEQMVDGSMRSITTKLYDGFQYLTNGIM
# [21] = target: Phosphatidylinositol 4-kinase type 2-beta (Homo sapiens) (UniProt Q8TCG2); assay: Inhibition of recombinant human full length GST-tagged PI4K2beta expressed in insect cells at 10 uM
# Phosphatidylinositol 4-kinase type 2-beta (Homo sapiens), sequence (Q8TCG2 whole entry): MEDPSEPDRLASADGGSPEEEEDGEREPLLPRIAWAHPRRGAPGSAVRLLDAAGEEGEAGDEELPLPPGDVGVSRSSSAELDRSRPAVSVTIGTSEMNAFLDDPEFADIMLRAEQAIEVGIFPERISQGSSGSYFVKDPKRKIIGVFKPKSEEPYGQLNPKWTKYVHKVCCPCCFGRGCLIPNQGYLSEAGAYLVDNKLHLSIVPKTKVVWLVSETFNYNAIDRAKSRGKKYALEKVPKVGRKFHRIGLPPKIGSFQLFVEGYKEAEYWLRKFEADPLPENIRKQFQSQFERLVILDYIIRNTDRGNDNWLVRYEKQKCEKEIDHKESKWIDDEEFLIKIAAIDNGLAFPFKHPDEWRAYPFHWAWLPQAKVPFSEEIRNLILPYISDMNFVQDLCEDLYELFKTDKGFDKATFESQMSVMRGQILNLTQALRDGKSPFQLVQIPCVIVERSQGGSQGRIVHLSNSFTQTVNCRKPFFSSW
# Mus musculus [22] = assay: Unbound Cmax in Balb/c mouse at 100 mg/kg, po after 1 hr; assay type: ADME, organism-based; conditions: in vivo
# Mus musculus [23] = assay: Immunosuppressive activity in OXA-induced Balb/c mouse T-cell dependent model of antibody response assessed as inhibition of IgG1 production in serum at 100 mg/kg, po qd pretreated for 30 mins followed by OXA challenge measured on day 7 post dose by ELISA; assay type: functional, organism-based
# Mus musculus [24] = assay: Unbound Cmax in Balb/c mouse at 30 mg/kg, po after 1 hr; assay type: ADME, organism-based; conditions: in vivo
# Mus musculus [25] = assay: Immunosuppressive activity in Balb/c mouse assessed as inhibition of anti-CD3-mediated T-cell activation by measuring IFNgamma release in plasma at 100 mg/kg, po pretreated for 30 mins followed by anti-CD3 stimulation measured after 180 mins by ELISA relative to control; assay type: functional
# Outline: (§9)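 Balb/C mice (n=8 per group) were dosed orally with 1, 10 or 100 mpk in 0.1% Tween 80, 0.1% silicone antifoam, 1% methylcellulose (400 cps) vehicle, before anti-CD3 challenge. IFNγ release (pg/ml) was measured over a time course. Percent inhibition is the mean (±SEM) relative to the vehicle-treated positive control.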
# Mus musculus [26] = assay: as §3; assay type: ADME, organism-based; conditions: in vivo; outline: as §4
# Salmonella typhimurium [27] = assay: Genotoxicity in Salmonella typhimurium TA98 up to 1667 ug/plate in presence or absence of liver S9 fraction by Ames test; assay type: toxicity, organism-based; conditions: salmonella enterica subsp. enterica serovar typhimurium
# Outline: (§10)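 Three-strain bacterial miniAMES with TA1537, TA98 and TA100, with and without S9 activation. Top concentrations 500 and 1667 µg.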
# Salmonella typhimurium [28] = assay: Genotoxicity in Salmonella typhimurium TA1537 up to 1667 ug/plate in presence or absence of liver S9 fraction by Ames test; assay type: toxicity, organism-based; conditions: salmonella enterica subsp. enterica serovar typhimurium; outline: as §10
# [29] = Apparent clearance in Balb/c mouse at 30 mg/kg, po after 1 hr; assay type: ADME, organism-based; conditions: in vivo
# Mus musculus [30] = assay: Immunosuppressive activity in OXA-induced Balb/c mouse T-cell dependent model of antibody response assessed as inhibition of IgG1 production in serum at 100 mg/kg, po qd pretreated for 30 mins followed by OXA challenge measured on day 14 post dose by ELISA; assay type: functional, organism-based
# Salmonella typhimurium [31] = assay: Genotoxicity in Salmonella typhimurium TA100 up to 1667 ug/plate in presence or absence of liver S9 fraction by Ames test; assay type: toxicity, organism-based; conditions: salmonella enterica subsp. enterica serovar typhimurium; outline: as §10
# Mus musculus [32] = assay: as §5; assay type: ADME, organism-based; conditions: in vivo; outline: as §4
# Mus musculus [33] = assay: as §6; assay type: ADME, organism-based; conditions: in vivo, 1 h; outline: as §7
# Mus musculus [34] = assay: Unbound AUC (infinity) in Balb/c mouse at 100 mg/kg, po after 1 hr; assay type: ADME, organism-based; conditions: in vivo
# Mus musculus [35] = assay: as §8; assay type: ADME, organism-based; conditions: in vivo; outline: as §4
# [36] = target: Phosphatidylinositol 4-kinase alpha (Homo sapiens) (UniProt P42356); assay: Inhibition of PI4K3alpha (unknown origin) at 10 uM
# Phosphatidylinositol 4-kinase alpha (Homo sapiens), sequence (P42356 whole entry, looked up): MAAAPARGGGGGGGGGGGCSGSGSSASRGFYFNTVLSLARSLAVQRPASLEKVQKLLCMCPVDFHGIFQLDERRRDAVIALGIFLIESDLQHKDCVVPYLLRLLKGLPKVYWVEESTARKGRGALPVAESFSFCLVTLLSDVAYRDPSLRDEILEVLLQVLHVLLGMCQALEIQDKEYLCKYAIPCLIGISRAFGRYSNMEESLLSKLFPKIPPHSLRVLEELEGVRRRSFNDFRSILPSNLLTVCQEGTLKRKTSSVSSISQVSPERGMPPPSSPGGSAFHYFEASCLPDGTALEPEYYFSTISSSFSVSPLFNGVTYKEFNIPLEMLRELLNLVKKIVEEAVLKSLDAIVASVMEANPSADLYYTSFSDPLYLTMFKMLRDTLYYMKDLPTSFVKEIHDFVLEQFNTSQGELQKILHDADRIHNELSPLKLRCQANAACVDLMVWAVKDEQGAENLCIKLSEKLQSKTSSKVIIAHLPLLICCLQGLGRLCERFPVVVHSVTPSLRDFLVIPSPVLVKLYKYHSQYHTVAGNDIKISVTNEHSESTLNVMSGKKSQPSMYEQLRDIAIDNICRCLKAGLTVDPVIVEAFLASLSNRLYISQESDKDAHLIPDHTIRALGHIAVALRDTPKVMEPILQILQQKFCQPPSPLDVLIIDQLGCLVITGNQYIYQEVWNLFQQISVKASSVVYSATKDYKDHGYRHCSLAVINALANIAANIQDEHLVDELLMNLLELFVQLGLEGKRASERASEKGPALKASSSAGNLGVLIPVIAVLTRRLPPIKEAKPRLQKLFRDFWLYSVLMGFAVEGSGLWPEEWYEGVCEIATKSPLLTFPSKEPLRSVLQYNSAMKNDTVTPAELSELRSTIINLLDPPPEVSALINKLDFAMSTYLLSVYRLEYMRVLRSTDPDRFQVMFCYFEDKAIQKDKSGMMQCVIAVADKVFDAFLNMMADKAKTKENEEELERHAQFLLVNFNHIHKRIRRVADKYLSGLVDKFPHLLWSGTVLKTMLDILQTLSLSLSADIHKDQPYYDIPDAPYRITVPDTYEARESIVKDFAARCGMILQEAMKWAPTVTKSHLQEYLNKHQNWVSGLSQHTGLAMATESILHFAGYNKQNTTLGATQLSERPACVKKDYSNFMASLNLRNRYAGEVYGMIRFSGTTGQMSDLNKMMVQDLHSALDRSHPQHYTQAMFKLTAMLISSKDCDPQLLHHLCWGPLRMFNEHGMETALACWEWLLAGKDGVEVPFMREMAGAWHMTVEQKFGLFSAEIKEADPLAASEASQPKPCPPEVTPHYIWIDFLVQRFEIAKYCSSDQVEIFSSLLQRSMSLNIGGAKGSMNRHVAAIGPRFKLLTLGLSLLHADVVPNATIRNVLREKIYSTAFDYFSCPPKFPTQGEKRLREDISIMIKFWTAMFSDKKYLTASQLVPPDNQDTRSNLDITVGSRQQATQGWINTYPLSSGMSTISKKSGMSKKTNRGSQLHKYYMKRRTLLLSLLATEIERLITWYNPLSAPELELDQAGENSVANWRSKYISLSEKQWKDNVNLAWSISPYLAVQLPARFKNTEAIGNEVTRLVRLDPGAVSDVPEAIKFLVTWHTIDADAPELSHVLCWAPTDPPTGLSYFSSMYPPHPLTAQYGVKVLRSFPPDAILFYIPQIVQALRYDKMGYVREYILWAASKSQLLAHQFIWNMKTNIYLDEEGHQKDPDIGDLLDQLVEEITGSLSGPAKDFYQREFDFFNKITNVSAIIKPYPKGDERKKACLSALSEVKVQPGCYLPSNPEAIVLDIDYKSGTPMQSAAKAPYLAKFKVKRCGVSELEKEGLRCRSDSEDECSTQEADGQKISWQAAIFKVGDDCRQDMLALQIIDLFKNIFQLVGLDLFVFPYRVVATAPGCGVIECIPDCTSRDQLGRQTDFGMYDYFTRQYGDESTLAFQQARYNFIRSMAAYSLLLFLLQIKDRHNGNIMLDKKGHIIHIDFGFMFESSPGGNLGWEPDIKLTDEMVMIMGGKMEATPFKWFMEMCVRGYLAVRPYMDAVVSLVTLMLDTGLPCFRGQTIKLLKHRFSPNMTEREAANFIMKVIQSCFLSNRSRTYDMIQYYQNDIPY
# Mus musculus [37] = assay: as §2, with “100 mg/kg administered via oral gavage as” for “5 mg/kg, po”, “days relative to control” for “days”; assay type: functional; conditions: 672 h
# Cytochrome P450 3A4 = Cytochrome P450 3A4 (Homo sapiens, UniProt P08684)
# Cytochrome P450 3A4, sequence (P08684 whole entry): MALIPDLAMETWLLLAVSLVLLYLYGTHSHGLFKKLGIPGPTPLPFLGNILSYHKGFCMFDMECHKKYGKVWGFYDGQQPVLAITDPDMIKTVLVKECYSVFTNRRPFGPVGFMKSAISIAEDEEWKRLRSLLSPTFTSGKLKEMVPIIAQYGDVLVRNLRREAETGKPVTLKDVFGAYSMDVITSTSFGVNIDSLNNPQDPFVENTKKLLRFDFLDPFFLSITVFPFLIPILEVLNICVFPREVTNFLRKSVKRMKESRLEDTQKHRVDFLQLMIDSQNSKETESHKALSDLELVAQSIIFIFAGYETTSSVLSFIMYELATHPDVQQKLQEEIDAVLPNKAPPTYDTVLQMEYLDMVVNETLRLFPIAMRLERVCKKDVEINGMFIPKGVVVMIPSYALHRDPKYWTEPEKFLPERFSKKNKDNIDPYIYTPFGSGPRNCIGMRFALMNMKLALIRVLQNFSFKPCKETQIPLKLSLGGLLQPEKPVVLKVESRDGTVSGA
# Mus musculus [38] = assay: Immunosuppressive activity in Balb/c mouse assessed as inhibition of anti-CD3-mediated T-cell activation by measuring IFNgamma release in plasma at 10 mg/kg, po pretreated for 30 mins followed by anti-CD3 stimulation measured after 180 mins by ELISA relative to control; assay type: functional; outline: as §9
# Mus musculus [39] = assay: Immunosuppressive activity in po dosed Balb/c mouse assessed as inhibition of anti-CD3-mediated T-cell activation by measuring IFNgamma release in plasma pretreated for 30 mins followed by anti-CD3 stimulation measured after 180 mins by ELISA; assay type: functional, organism-based; outline: as §9
# Mus musculus [40] = assay: as §2, with “100 mg/kg administered via oral gavage as” for “5 mg/kg, po”, “days measured after treatment withdrawal” for “days”; assay type: functional, organism-based
# [41] = Apparent clearance in Balb/c mouse at 100 mg/kg, po after 1 hr; assay type: ADME, organism-based; conditions: in vivo
# Mus musculus [42] = assay: Unbound AUC (infinity) in Balb/c mouse at 30 mg/kg, po after 1 hr; assay type: ADME, organism-based; conditions: in vivo
# [43] = target: Phosphatidylinositol 4-kinase type 2-alpha (Homo sapiens) (UniProt Q9BTU6); assay: Inhibition of recombinant human full length GST-tagged PI4K2alpha expressed in insect cells at 10 uM
# [44] = Unbound Tmax in Balb/c mouse at 10 to 100 mg/kg, po; assay type: ADME, organism-based; conditions: in vivo, read-out: fTmax
# [45] = target: Voltage-gated inwardly rectifying potassium channel KCNH2 (Homo sapiens, UniProt Q12809)
# Voltage-gated inwardly rectifying potassium channel KCNH2, sequence (Q12809 whole entry): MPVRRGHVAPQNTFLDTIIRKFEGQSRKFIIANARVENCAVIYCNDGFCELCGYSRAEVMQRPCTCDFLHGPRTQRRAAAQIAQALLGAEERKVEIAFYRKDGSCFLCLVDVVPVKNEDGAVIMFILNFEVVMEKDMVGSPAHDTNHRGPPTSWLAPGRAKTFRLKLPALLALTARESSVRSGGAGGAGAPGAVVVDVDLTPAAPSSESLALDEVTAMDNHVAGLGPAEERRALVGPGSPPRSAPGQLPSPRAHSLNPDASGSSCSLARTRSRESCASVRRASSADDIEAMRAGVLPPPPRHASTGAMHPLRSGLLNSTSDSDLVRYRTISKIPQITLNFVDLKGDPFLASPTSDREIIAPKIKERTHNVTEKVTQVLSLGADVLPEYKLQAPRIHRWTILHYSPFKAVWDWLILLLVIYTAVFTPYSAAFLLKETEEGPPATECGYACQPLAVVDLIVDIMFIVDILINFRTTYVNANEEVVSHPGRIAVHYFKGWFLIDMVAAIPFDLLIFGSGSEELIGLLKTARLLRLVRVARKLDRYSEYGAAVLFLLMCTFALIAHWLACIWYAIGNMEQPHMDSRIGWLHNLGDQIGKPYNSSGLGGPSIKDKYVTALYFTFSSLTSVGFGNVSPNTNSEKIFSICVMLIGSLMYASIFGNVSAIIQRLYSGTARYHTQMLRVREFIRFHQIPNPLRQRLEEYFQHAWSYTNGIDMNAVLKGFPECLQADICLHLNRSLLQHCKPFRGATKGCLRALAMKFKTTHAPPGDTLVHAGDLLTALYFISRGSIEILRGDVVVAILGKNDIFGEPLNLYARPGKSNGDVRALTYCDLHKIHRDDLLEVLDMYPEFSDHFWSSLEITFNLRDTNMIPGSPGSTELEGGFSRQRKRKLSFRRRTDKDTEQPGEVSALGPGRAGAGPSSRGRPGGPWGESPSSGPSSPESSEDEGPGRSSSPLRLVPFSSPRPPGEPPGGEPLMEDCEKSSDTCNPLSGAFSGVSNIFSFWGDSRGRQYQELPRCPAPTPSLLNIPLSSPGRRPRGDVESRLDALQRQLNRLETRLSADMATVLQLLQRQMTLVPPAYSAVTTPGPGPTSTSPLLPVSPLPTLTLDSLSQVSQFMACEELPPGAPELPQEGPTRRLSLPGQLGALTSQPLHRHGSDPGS
# Mus musculus [46] = assay: Immunosuppressive activity in Balb/c mouse assessed as inhibition of anti-CD3-mediated T-cell activation by measuring IFNgamma release in plasma at 1 mg/kg, po pretreated for 30 mins followed by anti-CD3 stimulation measured after 180 mins by ELISA relative to control; assay type: functional; outline: as §9
compound,measurement,setting,value
COc1ccc(NC(=O)N2CCN(c3nc(N)nc4c3cnn4C)[C@@H](C)C2)c(C)c1,Activity,Escherichia coli,Non-Toxic
same,Activity,Mus musculus [1],Active
same,solubility thermodynamic at 1.5 h,[2],110 µM
same,Activity,Salmonella typhimurium [3],Non-Toxic
same,fAUC,Mus musculus [4],6.941 µM·h
same,logD at 1.5 h,physchem [5],1.47
same,"microsomal CLint at 0.75 h, 3 µM",in vitro [6],6 µL/min/mg
same,fraction unbound,[7],0.09
same,half-life,[8],1.4 h
same,Activity,Salmonella typhimurium [9],Non-Toxic
same,clearance,[10],5 mL/min/kg
same,bioavailability,[11],100%
same,Vd,[12],0.6 L/kg
same,Activity,Salmonella typhimurium [13],Non-Toxic
same,"microsomal CLint at 0.75 h, 3 µM",in vitro [14],4 µL/min/mg
same,solubility kinetic at 1.5 h,physchem [15],> 350 µM
same,CL/F,[16],5.3 mL/min/kg
same,Activity,Salmonella typhimurium [17],Non-Toxic
same,fAUC,Mus musculus [18],0.684 µM·h
same,fCmax,Mus musculus [19],2113 nM
COc1ccc(NC(=O)C2CCN(c3nc(N)nc4scnc34)CC2)cc1,IC50,[20],> 6 µM
COc1ccc(NC(=O)N2CCN(c3nc(N)nc4scnc34)CC2)cc1,inhibition,[21],inactive
same,fCmax,Mus musculus [22],967 nM
same,inhibition,Mus musculus [23],Active
same,fAUC,Mus musculus [4],0.332 to 0.333 µM·h
same,logD at 1.5 h,physchem [5],1.85
same,fCmax,Mus musculus [24],444 nM
same,"microsomal CLint at 0.75 h, 3 µM",in vitro [6],15 µL/min/mg
same,inhibition in vivo at 100 mg/kg,Mus musculus [25],87.5%
same,fraction unbound,[7],0.061
same,t1/2,Mus musculus [26],Nd(Insoluble)
same,Activity,Salmonella typhimurium [27],Non-Toxic
same,Activity,Salmonella typhimurium [28],Non-Toxic
same,CL/F,[29],112 mL/min/kg
same,inhibition,Mus musculus [30],Active
same,Activity,Salmonella typhimurium [31],Non-Toxic
same,CL,Mus musculus [32],Nd(Insoluble)
same,F,Mus musculus [33],Nd(Insoluble)
same,fAUC,Mus musculus [34],3.907 µM·h
same,Vdss,Mus musculus [35],Nd(Insoluble)
same,inhibition,[36],inactive
same,survival at 100 mg/kg,Mus musculus [37],50%
same,IC50,Cytochrome P450 3A4,> 20 µM
same,inhibition in vivo at 10 mg/kg,Mus musculus [38],54.9%
same,inhibition,Mus musculus [39],Dose-dependent effect
same,inhibition,Mus musculus [40],Active
same,"microsomal CLint at 0.75 h, 3 µM",in vitro [14],21 µL/min/mg
same,CL/F,[41],86 mL/min/kg
same,solubility kinetic at 1.5 h,physchem [15],85 µM
same,CL/F,[16],80 mL/min/kg
same,fAUC,Mus musculus [42],0.769 µM·h
same,fAUC,Mus musculus [18],Nd(Insoluble)
same,inhibition,[43],inactive
same,Tmax,[44],1 h
same,IC50,[45],28 µM
same,inhibition in vivo at 1 mg/kg,Mus musculus [46],24.6%
same,fCmax,Mus musculus [19],154 nM
